Results published in ChEMBL document CHEMBL4828740, “Discovery of Quinoxaline-Based P1-P3 Macrocyclic NS3/4A Protease Inhibitors with Potent Activity against Drug-Resistant Hepatitis C Virus Variants” (J Med Chem, 2021).

tested on: Hepatitis C virus; assay: Antiviral activity against HCV genotype 1b infected in human Huh7 cells incubated for 96 hrs by luciferase assay; assay type: functional, organism-based, Hepacivirus hominis; conditions: Huh-7, 96 h
Procedure, shortened: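 Con1 (GT-1b) luciferase reporter replicon carrying the H77 (GT-1a) NS3 protease region, either WT or with A156T or D168A introduced by megaprimer mutagenesis. Cured Huh7 cells grown in DMEM with 10% heat-inactivated FBS and 0.1 mM non-essential amino acids. Cells electroporated with replicon RNA and kept with serially diluted inhibitor.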

| SMILES | EC50 [nM] |
| --- | --- |
| COc1ccc2nc(O[C@@H]3C[C@H]4C(=O)N[C@]5(C(=O)NS(=O)(=O)C6(C)CC6)C[C@H]5/C=C/CCCCC[C@H](NC(=O)OC(C)(C)C(F)(F)F)C(=O)N4C3)c(C(F)(F)F)nc2c1 | 1 |
| COc1ccc2nc(C)c(O[C@@H]3C[C@H]4C(=O)N[C@]5(C(=O)NS(=O)(=O)C6(C)CC6)C[C@H]5/C=C/CCCCC[C@H](NC(=O)O[C@H](C)C(F)(F)F)C(=O)N4C3)nc2c1 | 0.5 |
| COc1ccc2nc(O[C@@H]3C[C@H]4C(=O)N[C@]5(C(=O)NS(=O)(=O)C6(C)CC6)C[C@H]5/C=C/CCCCC[C@H](NC(=O)OC5(C(F)(F)F)CCCC5)C(=O)N4C3)c(C(F)(F)F)nc2c1 | 0.7 |
| COc1ccc2nc(C)c(O[C@@H]3C[C@H]4C(=O)N[C@]5(C(=O)NS(=O)(=O)C6(C)CC6)C[C@H]5/C=C/CCCCC[C@H](NC(=O)OCC5(C(F)(F)F)CC5)C(=O)N4C3)nc2c1 | 0.1 |
| COc1ccc2nc(C)c(O[C@@H]3C[C@H]4C(=O)N[C@]5(C(=O)NS(=O)(=O)C6(C)CC6)C[C@H]5/C=C/CCCCC[C@H](NC(=O)OCC5(C)CC5(F)F)C(=O)N4C3)nc2c1 (some centres undefined) | 0.3 |

target: T1, Hepatitis C virus serine protease, NS3/NS4A (Hepatitis C virus, UniProt A3EZI9+D2K2A8); assay: Inhibition of HCV GT-1a NS3/4a protease using Ac-DE-D(Edans)-EE-Abu-c-[COO]-AS-K(Dabcy1)-NH2 preincubated for 1 hr followed by substrate addition; assay type: protein complex, Hepatitis C virus subtype 1a; conditions: not given

| SMILES | Ki [nM] |
| --- | --- |
| COc1ccc2nc(O[C@@H]3C[C@H]4C(=O)N[C@]5(C(=O)NS(=O)(=O)C6(C)CC6)C[C@H]5/C=C/CCCCC[C@H](NC(=O)OC(C)(C)C(F)(F)F)C(=O)N4C3)c(C(F)(F)F)nc2c1 | 3.6 |
| COc1ccc2nc(C)c(O[C@@H]3C[C@H]4C(=O)N[C@]5(C(=O)NS(=O)(=O)C6(C)CC6)C[C@H]5/C=C/CCCCC[C@H](NC(=O)O[C@H](C)C(F)(F)F)C(=O)N4C3)nc2c1 | 1.1 |
| COc1ccc2nc(O[C@@H]3C[C@H]4C(=O)N[C@]5(C(=O)NS(=O)(=O)C6(C)CC6)C[C@H]5/C=C/CCCCC[C@H](NC(=O)OC5(C(F)(F)F)CCCC5)C(=O)N4C3)c(C(F)(F)F)nc2c1 | 5.7 |
| COc1ccc2nc(C)c(O[C@@H]3C[C@H]4C(=O)N[C@]5(C(=O)NS(=O)(=O)C6(C)CC6)C[C@H]5/C=C/CCCCC[C@H](NC(=O)OCC5(C(F)(F)F)CC5)C(=O)N4C3)nc2c1 | 0.9 |
| COc1ccc2nc(C)c(O[C@@H]3C[C@H]4C(=O)N[C@]5(C(=O)NS(=O)(=O)C6(C)CC6)C[C@H]5/C=C/CCCCC[C@H](NC(=O)OCC5(C)CC5(F)F)C(=O)N4C3)nc2c1 (some centres undefined) | 3.1 |

tested on: Hepatitis C virus; assay: Antiviral activity against HCV genotype 1b harboring A156T mutant infected in human Huh7 cells incubated for 96 hrs by luciferase assay; assay type: functional, organism-based, Hepacivirus hominis; conditions: subtype 1b, Huh-7, 96 h
Procedure, shortened: (§1)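 Con1 (GT-1b) luciferase reporter replicon carrying the H77 (GT-1a) NS3 protease region, with the mutation introduced by megaprimer site-directed mutagenesis. Cured Huh7 cells were grown in DMEM with 10% heat-inactivated FBS and 0.1 mM non-essential amino acids, electroporated with replicon RNA transcripts, and kept with serially diluted inhibitor. EC50 was taken directly from the inhibition curves.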

| SMILES | EC50 [nM] |
| --- | --- |
| COc1ccc2nc(O[C@@H]3C[C@H]4C(=O)N[C@]5(C(=O)NS(=O)(=O)C6(C)CC6)C[C@H]5/C=C/CCCCC[C@H](NC(=O)OC(C)(C)C(F)(F)F)C(=O)N4C3)c(C(F)(F)F)nc2c1 | 10 |
| COc1ccc2nc(C)c(O[C@@H]3C[C@H]4C(=O)N[C@]5(C(=O)NS(=O)(=O)C6(C)CC6)C[C@H]5/C=C/CCCCC[C@H](NC(=O)O[C@H](C)C(F)(F)F)C(=O)N4C3)nc2c1 | 18 |
| COc1ccc2nc(O[C@@H]3C[C@H]4C(=O)N[C@]5(C(=O)NS(=O)(=O)C6(C)CC6)C[C@H]5/C=C/CCCCC[C@H](NC(=O)OC5(C(F)(F)F)CCCC5)C(=O)N4C3)c(C(F)(F)F)nc2c1 | 19 |
| COc1ccc2nc(C)c(O[C@@H]3C[C@H]4C(=O)N[C@]5(C(=O)NS(=O)(=O)C6(C)CC6)C[C@H]5/C=C/CCCCC[C@H](NC(=O)OCC5(C(F)(F)F)CC5)C(=O)N4C3)nc2c1 | 5.6 |
| COc1ccc2nc(C)c(O[C@@H]3C[C@H]4C(=O)N[C@]5(C(=O)NS(=O)(=O)C6(C)CC6)C[C@H]5/C=C/CCCCC[C@H](NC(=O)OCC5(C)CC5(F)F)C(=O)N4C3)nc2c1 (some centres undefined) | 8.3 |

tested on: Hepatitis C virus; assay: Antiviral activity against HCV genotype 3a infected in human Huh7.5 cells incubated for 72 hrs by luciferase assay; assay type: functional, organism-based, Hepacivirus hominis; conditions: subtype 3a, Huh7.5, 72 h
Procedure, shortened: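 Huh7.5 cells stably harboring the GT-3a replicon S52/SG-Feo SHI, seeded at 8,000 cells/well. Cells lysed in 1X Passive Lysis Buffer and luciferase activity measured. EC50 taken from drug inhibition curves.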

| SMILES | EC50 [nM] |
| --- | --- |
| COc1ccc2nc(O[C@@H]3C[C@H]4C(=O)N[C@]5(C(=O)NS(=O)(=O)C6(C)CC6)C[C@H]5/C=C/CCCCC[C@H](NC(=O)OC(C)(C)C(F)(F)F)C(=O)N4C3)c(C(F)(F)F)nc2c1 | 330 |
| COc1ccc2nc(C)c(O[C@@H]3C[C@H]4C(=O)N[C@]5(C(=O)NS(=O)(=O)C6(C)CC6)C[C@H]5/C=C/CCCCC[C@H](NC(=O)O[C@H](C)C(F)(F)F)C(=O)N4C3)nc2c1 | 260 |
| COc1ccc2nc(O[C@@H]3C[C@H]4C(=O)N[C@]5(C(=O)NS(=O)(=O)C6(C)CC6)C[C@H]5/C=C/CCCCC[C@H](NC(=O)OC5(C(F)(F)F)CCCC5)C(=O)N4C3)c(C(F)(F)F)nc2c1 | 290 |
| COc1ccc2nc(C)c(O[C@@H]3C[C@H]4C(=O)N[C@]5(C(=O)NS(=O)(=O)C6(C)CC6)C[C@H]5/C=C/CCCCC[C@H](NC(=O)OCC5(C(F)(F)F)CC5)C(=O)N4C3)nc2c1 | 330 |

target: T1, Hepatitis C virus serine protease, NS3/NS4A; assay: Inhibition of HCV GT-3a NS3/4a protease using Ac-DE-D(Edans)-EE-Abu-c-[COO]-AS-K(Dabcy1)-NH2 preincubated for 1 hr followed by substrate addition; assay type: protein-complex assay, Hepatitis C virus subtype 3a; conditions: not given

| SMILES | Ki [nM] |
| --- | --- |
| COc1ccc2nc(O[C@@H]3C[C@H]4C(=O)N[C@]5(C(=O)NS(=O)(=O)C6(C)CC6)C[C@H]5/C=C/CCCCC[C@H](NC(=O)OC(C)(C)C(F)(F)F)C(=O)N4C3)c(C(F)(F)F)nc2c1 | 390 |
| COc1ccc2nc(C)c(O[C@@H]3C[C@H]4C(=O)N[C@]5(C(=O)NS(=O)(=O)C6(C)CC6)C[C@H]5/C=C/CCCCC[C@H](NC(=O)O[C@H](C)C(F)(F)F)C(=O)N4C3)nc2c1 | 122 |
| COc1ccc2nc(O[C@@H]3C[C@H]4C(=O)N[C@]5(C(=O)NS(=O)(=O)C6(C)CC6)C[C@H]5/C=C/CCCCC[C@H](NC(=O)OC5(C(F)(F)F)CCCC5)C(=O)N4C3)c(C(F)(F)F)nc2c1 | 414 |
| COc1ccc2nc(C)c(O[C@@H]3C[C@H]4C(=O)N[C@]5(C(=O)NS(=O)(=O)C6(C)CC6)C[C@H]5/C=C/CCCCC[C@H](NC(=O)OCC5(C(F)(F)F)CC5)C(=O)N4C3)nc2c1 | 230 |
| COc1ccc2nc(C)c(O[C@@H]3C[C@H]4C(=O)N[C@]5(C(=O)NS(=O)(=O)C6(C)CC6)C[C@H]5/C=C/CCCCC[C@H](NC(=O)OCC5(C)CC5(F)F)C(=O)N4C3)nc2c1 (some centres undefined) | 100 |

tested on: Hepatitis C virus; assay: Antiviral activity against HCV genotype 1b harboring D168A mutant infected in human Huh7 cells incubated for 96 hrs by luciferase assay; assay type: functional, organism-based, Hepacivirus hominis; conditions: subtype 1b, Huh-7, 96 h; procedure, shortened: as §1

| SMILES | EC50 [nM] |
| --- | --- |
| COc1ccc2nc(O[C@@H]3C[C@H]4C(=O)N[C@]5(C(=O)NS(=O)(=O)C6(C)CC6)C[C@H]5/C=C/CCCCC[C@H](NC(=O)OC(C)(C)C(F)(F)F)C(=O)N4C3)c(C(F)(F)F)nc2c1 | 4.3 |
| COc1ccc2nc(C)c(O[C@@H]3C[C@H]4C(=O)N[C@]5(C(=O)NS(=O)(=O)C6(C)CC6)C[C@H]5/C=C/CCCCC[C@H](NC(=O)O[C@H](C)C(F)(F)F)C(=O)N4C3)nc2c1 | 2.5 |
| COc1ccc2nc(O[C@@H]3C[C@H]4C(=O)N[C@]5(C(=O)NS(=O)(=O)C6(C)CC6)C[C@H]5/C=C/CCCCC[C@H](NC(=O)OC5(C(F)(F)F)CCCC5)C(=O)N4C3)c(C(F)(F)F)nc2c1 | 5.2 |
| COc1ccc2nc(C)c(O[C@@H]3C[C@H]4C(=O)N[C@]5(C(=O)NS(=O)(=O)C6(C)CC6)C[C@H]5/C=C/CCCCC[C@H](NC(=O)OCC5(C(F)(F)F)CC5)C(=O)N4C3)nc2c1 | 1.4 |
| COc1ccc2nc(C)c(O[C@@H]3C[C@H]4C(=O)N[C@]5(C(=O)NS(=O)(=O)C6(C)CC6)C[C@H]5/C=C/CCCCC[C@H](NC(=O)OCC5(C)CC5(F)F)C(=O)N4C3)nc2c1 (some centres undefined) | 2.1 |
